# Experimental data published in ChEMBL document CHEMBL3808372, “Identification of quinones as novel PIM1 kinase inhibitors” (Bioorg Med Chem Lett, 2016).
# Legend:
# [1] = biological target: Focal adhesion kinase 1 (Homo sapiens) (UniProt Q05397); assay: Inhibition of human FAK (402 to 696 amino acid residues) assessed as enzyme activity at 10 uM by KINOMEScan assay expressed in bacterial system assessed as enzyme activity at 10 uM by KINOMEScan assay; set-up: scale not given: the % may be the effect or the level left
# Procedure, shortened: (§1)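 Competition binding screen on a 100-kinase KINOMEscan panel, compound tested at a single 10 μM concentration. Primary binding read-out expressed as % Ctrl = (test compound signal − positive control signal)/(negative control signal − positive control signal) × 100, with lower values meaning stronger binding.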
# [2] = biological target: Serine/threonine-protein kinase pim-1 (Homo sapiens, UniProt P11309); assay: Share of MOE computational kinase hits for Pim family
# [3] = biological target: Mast/stem cell growth factor receptor Kit (Homo sapiens) (UniProt P10721); assay: Inhibition of human KIT (571 to 952 amino acid residues) expressed in bacterial system assessed as enzyme activity at 10 uM by KINOMEScan assay; set-up: scale not given: the % may be the effect or the level left
# Procedure, shortened: (§2)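 Commercial KINOMEscan binding panel of 100 kinases, test compound at 10 μM. Results are primary-screen binding interactions expressed as % Ctrl = (test compound signal − positive control signal)/(negative control signal − positive control signal) × 100. Lower % Ctrl means stronger binding.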
# [4] = biological target: Serine/threonine-protein kinase ULK2 (Homo sapiens) (UniProt Q8IYT8); assay: Inhibition of human ULK2 (1 to 301 amino acid residues) assessed as enzyme activity at 10 uM by KINOMEScan assay; set-up: scale not given: the % may be the effect or the level left
# Procedure, shortened: (§3)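 Single-concentration competition binding screen (KINOMEscan) across a 100-kinase panel at 10 μM. Primary binding read-out is reported as % of control: (test signal − positive-control signal)/(negative-control signal − positive-control signal) × 100. Lower values indicate stronger binding.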
# [5] = biological target: Serine/threonine-protein kinase PAK 4 (Homo sapiens) (UniProt O96013); assay: Inhibition of human PAK4 (144 to 438 amino acid residues) expressed in bacterial system assessed as enzyme activity at 10 uM by KINOMEScan assay; set-up: scale not given: the % may be the effect or the level left; procedure, shortened: as §3
# [6] = biological target: Hepatocyte growth factor receptor (Homo sapiens) (UniProt P08581); assay: Inhibition of human MET (1010 to 1367 amino acid residues) expressed in bacterial system assessed as enzyme activity at 10 uM by KINOMEScan assay; set-up: scale not given: the % may be the effect or the level left; procedure, shortened: as §2
# [7] = biological target: RAF proto-oncogene serine/threonine-protein kinase (Homo sapiens) (UniProt P04049); assay: Inhibition of human RAF1 (330 to 640 amino acid residues) expressed in bacterial system assessed as enzyme activity at 10 uM by KINOMEScan assay; set-up: scale not given: the % may be the effect or the level left; procedure, shortened: as §2
# [8] = biological target: Aurora kinase A (Homo sapiens) (UniProt O14965); assay: Inhibition of human AURKA (122 to 401 amino acid residues) assessed as enzyme activity at 10 uM by KINOMEScan assay; set-up: scale not given: the % may be the effect or the level left; procedure, shortened: as §1
# [9] = biological target: Ribosomal protein S6 kinase alpha-2 (Homo sapiens) (UniProt Q15349); assay: Inhibition of human RSK2 Kin.Dom.1-N-terminal (1 to 394 amino acid residues) assessed as enzyme activity at 10 uM by KINOMEScan assay; set-up: scale not given: the % may be the effect or the level left; procedure, shortened: as §3
# [10] = biological target: Serine/threonine-protein kinase DCLK1 (Homo sapiens) (UniProt O15075); assay: Inhibition of human DCAMKL1 (270 to 662 amino acid residues) assessed as enzyme activity at 10 uM by KINOMEScan assay; set-up: scale not given: the % may be the effect or the level left; procedure, shortened: as §1
# [11] = biological target: Tyrosine-protein kinase receptor UFO (Homo sapiens) (UniProt P30530); assay: Inhibition of human AXL (497 to 821 amino acid residues) assessed as enzyme activity at 10 uM by KINOMEScan assay expressed in bacterial system assessed as enzyme activity at 10 uM by KINOMEScan assay; set-up: scale not given: the % may be the effect or the level left
# Procedure, shortened: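 Commercial KINOMEscan binding screen across a 100-kinase panel, test compound at 10 μM. Primary-screen binding interactions reported as % Ctrl = (test compound signal − positive control signal)/(negative control signal − positive control signal) × 100. Lower values indicate stronger hits.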
# [12] = tested on: Tyrosine-protein kinase ABL1 (Homo sapiens), P00519 [T315I]; assay: Inhibition of human ABL1 kinase T315I mutant phosphorylation (229 to 512 amino acid residues) assessed as enzyme activity at 10 uM by KINOMEScan assay; set-up: scale not given: the % may be the effect or the level left; procedure, shortened: as §1
# [13] = biological target: Atypical kinase COQ8A, mitochondrial (Homo sapiens) (UniProt Q8NI60); assay: Inhibition of full length human ADCK3 expressed in bacterial system assessed as enzyme activity at 10 uM by KINOMEScan assay; set-up: scale not given: the % may be the effect or the level left; procedure, shortened: as §2
# [14] = biological target: Mitogen-activated protein kinase 9 (Homo sapiens) (UniProt P45984); assay: Inhibition of full length human JNK2 assessed as enzyme activity at 10 uM by KINOMEScan assay; set-up: scale not given: the % may be the effect or the level left; procedure, shortened: as §1
# [15] = biological target: Cyclin-dependent kinase 3 (Homo sapiens) (UniProt Q00526); assay: Inhibition of full length human CDK3 expressed in bacterial system assessed as enzyme activity at 10 uM by KINOMEScan assay; set-up: scale not given: the % may be the effect or the level left; procedure, shortened: as §1
# [16] = biological target: Non-receptor tyrosine-protein kinase TYK2 (Homo sapiens) (UniProt P29597); assay: Inhibition of human TYK2 JH1 catalytic domain (877 to 1187 amino acid residues) assessed as enzyme activity at 10 uM by KINOMEScan assay; set-up: scale not given: the % may be the effect or the level left; procedure, shortened: as §3
# [17] = biological target: Tyrosine-protein kinase JAK3 (Homo sapiens) (UniProt P52333); assay: Inhibition of human JAK3 JH1 catalytic domain (781 to 1124 amino acid residues) assessed as enzyme activity at 10 uM by KINOMEScan assay; set-up: scale not given: the % may be the effect or the level left; procedure, shortened: as §1
# [18] = biological target: Vascular endothelial growth factor receptor 2 (Homo sapiens) (UniProt P35968); assay: Inhibition of human VEGFR2 (787 to 1253 amino acid residues) assessed as enzyme activity at 10 uM by KINOMEScan assay; set-up: scale not given: the % may be the effect or the level left; procedure, shortened: as §2
# [19] = biological target: Cyclin-dependent kinase 16 (Homo sapiens) (UniProt Q00536); assay: Inhibition of human PCTK1 (160 to 474 amino acid residues) assessed as enzyme activity at 10 uM by KINOMEScan assay; set-up: scale not given: the % may be the effect or the level left; procedure, shortened: as §2
# [20] = biological target: Phosphatidylinositol 4,5-bisphosphate 3-kinase catalytic subunit alpha isoform (Homo sapiens) (UniProt P42336); assay: Inhibition of human PIK3CA (108 to 1068 amino acid residues) assessed as enzyme activity at 10 uM by KINOMEScan assay; set-up: scale not given: the % may be the effect or the level left; procedure, shortened: as §3
# [21] = biological target: Casein kinase I isoform gamma-2 (Homo sapiens) (UniProt P78368); assay: Inhibition of full length human CSNK1G2 expressed in bacterial system assessed as enzyme activity at 10 uM by KINOMEScan assay; set-up: scale not given: the % may be the effect or the level left; procedure, shortened: as §2
# [22] = biological target: Ephrin type-A receptor 2 (Homo sapiens) (UniProt P29317); assay: Inhibition of human EPHA2 (593 to 891 amino acid residues) assessed as enzyme activity at 10 uM by KINOMEScan assay expressed in bacterial system assessed as enzyme activity at 10 uM by KINOMEScan assay; set-up: scale not given: the % may be the effect or the level left; procedure, shortened: as §2
# [23] = biological target: Insulin-like growth factor 1 receptor (Homo sapiens) (UniProt P08069); assay: Inhibition of human IGF1R (972 to 1294 amino acid residues) assessed as enzyme activity at 10 uM by KINOMEScan assay expressed in bacterial system assessed as enzyme activity at 10 uM by KINOMEScan assay; set-up: scale not given: the % may be the effect or the level left; procedure, shortened: as §2
# [24] = biological target: Tyrosine-protein kinase JAK2 (Homo sapiens) (UniProt O60674); assay: Inhibition of human JAK2 JH1 catalytic domain (829 to 1132 amino acid residues) assessed as enzyme activity at 10 uM by KINOMEScan assay; set-up: scale not given: the % may be the effect or the level left; procedure, shortened: as §1
# Serine/threonine-protein kinase ULK2 (Homo sapiens), sequence (Q8IYT8 whole entry, the tested form may be a part): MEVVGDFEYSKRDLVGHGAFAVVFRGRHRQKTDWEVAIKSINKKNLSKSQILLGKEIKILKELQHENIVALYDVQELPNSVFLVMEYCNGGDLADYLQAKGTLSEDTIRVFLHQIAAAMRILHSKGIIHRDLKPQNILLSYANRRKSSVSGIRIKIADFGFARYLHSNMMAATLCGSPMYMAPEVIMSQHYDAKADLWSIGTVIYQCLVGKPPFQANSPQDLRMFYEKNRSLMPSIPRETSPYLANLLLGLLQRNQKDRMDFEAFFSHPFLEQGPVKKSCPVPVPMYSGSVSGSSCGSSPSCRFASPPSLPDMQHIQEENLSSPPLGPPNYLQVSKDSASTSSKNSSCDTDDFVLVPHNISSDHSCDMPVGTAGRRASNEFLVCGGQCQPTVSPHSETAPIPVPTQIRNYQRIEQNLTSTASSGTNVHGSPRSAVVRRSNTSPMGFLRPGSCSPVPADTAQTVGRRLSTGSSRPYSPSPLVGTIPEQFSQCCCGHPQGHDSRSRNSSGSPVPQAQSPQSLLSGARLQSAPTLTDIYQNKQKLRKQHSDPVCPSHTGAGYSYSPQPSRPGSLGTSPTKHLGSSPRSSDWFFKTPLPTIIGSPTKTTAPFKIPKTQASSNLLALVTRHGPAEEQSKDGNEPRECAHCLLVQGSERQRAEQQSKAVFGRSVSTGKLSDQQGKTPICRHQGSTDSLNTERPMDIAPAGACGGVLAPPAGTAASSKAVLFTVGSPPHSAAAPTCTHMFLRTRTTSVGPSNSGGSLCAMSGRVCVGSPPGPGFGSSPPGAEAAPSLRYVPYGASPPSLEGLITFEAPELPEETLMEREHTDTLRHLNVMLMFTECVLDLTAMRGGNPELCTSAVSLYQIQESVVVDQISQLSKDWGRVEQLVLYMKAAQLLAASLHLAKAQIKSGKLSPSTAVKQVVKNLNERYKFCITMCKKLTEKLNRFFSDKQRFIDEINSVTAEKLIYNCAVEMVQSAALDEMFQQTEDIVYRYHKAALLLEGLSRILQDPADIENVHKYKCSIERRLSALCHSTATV
# Ribosomal protein S6 kinase alpha-2 (Homo sapiens), sequence (Q15349 whole entry, the tested form may be a part): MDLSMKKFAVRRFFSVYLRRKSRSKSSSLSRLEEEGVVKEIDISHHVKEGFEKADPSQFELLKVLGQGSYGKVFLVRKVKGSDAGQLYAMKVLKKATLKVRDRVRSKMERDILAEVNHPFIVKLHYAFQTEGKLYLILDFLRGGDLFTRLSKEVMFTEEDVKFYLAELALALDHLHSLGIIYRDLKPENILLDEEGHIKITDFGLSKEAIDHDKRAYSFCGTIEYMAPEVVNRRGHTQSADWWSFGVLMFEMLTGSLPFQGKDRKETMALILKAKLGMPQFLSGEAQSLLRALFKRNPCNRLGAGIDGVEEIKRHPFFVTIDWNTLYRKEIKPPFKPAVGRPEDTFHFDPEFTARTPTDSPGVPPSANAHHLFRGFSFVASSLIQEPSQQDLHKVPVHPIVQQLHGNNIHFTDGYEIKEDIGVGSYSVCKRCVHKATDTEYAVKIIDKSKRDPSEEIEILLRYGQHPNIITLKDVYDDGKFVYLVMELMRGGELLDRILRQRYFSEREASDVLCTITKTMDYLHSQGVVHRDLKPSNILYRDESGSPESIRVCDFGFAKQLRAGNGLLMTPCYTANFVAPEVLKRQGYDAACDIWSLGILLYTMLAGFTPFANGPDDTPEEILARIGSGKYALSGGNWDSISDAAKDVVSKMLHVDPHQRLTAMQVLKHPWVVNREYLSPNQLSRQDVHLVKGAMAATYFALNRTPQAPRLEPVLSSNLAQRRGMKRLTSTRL
# Non-receptor tyrosine-protein kinase TYK2 (Homo sapiens), sequence (P29597 whole entry, the tested form may be a part): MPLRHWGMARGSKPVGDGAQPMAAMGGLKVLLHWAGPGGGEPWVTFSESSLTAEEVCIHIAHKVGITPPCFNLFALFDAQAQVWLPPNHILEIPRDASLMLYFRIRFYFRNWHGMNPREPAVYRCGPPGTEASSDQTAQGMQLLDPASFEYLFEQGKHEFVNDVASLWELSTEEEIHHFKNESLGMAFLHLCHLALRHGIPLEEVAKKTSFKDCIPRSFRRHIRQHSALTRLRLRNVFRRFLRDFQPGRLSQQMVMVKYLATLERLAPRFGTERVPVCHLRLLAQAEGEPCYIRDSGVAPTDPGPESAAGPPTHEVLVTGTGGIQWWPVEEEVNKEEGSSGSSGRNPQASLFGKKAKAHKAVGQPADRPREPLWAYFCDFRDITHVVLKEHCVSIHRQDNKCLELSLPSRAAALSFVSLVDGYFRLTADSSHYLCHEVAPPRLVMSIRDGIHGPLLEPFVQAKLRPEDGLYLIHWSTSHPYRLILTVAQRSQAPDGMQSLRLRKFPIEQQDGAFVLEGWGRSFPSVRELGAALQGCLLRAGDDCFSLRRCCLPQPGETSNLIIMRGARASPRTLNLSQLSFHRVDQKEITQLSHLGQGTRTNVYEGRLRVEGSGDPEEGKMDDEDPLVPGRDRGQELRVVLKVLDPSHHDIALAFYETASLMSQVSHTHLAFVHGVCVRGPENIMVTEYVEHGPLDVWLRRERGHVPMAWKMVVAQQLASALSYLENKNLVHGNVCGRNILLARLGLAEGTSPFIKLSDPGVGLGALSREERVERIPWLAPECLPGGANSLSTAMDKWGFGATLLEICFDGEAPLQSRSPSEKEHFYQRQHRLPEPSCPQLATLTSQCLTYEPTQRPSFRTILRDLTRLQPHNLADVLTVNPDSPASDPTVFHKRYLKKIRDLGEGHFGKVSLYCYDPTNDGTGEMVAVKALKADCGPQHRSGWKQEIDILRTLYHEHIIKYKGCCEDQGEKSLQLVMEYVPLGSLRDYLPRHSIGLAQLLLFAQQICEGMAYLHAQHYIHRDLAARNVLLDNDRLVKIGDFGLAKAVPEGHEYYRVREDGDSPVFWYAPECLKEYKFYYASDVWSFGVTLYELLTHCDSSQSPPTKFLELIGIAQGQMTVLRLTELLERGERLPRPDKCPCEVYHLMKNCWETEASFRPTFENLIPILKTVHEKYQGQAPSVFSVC
# Hepatocyte growth factor receptor (Homo sapiens), sequence (P08581 whole entry, the tested form may be a part): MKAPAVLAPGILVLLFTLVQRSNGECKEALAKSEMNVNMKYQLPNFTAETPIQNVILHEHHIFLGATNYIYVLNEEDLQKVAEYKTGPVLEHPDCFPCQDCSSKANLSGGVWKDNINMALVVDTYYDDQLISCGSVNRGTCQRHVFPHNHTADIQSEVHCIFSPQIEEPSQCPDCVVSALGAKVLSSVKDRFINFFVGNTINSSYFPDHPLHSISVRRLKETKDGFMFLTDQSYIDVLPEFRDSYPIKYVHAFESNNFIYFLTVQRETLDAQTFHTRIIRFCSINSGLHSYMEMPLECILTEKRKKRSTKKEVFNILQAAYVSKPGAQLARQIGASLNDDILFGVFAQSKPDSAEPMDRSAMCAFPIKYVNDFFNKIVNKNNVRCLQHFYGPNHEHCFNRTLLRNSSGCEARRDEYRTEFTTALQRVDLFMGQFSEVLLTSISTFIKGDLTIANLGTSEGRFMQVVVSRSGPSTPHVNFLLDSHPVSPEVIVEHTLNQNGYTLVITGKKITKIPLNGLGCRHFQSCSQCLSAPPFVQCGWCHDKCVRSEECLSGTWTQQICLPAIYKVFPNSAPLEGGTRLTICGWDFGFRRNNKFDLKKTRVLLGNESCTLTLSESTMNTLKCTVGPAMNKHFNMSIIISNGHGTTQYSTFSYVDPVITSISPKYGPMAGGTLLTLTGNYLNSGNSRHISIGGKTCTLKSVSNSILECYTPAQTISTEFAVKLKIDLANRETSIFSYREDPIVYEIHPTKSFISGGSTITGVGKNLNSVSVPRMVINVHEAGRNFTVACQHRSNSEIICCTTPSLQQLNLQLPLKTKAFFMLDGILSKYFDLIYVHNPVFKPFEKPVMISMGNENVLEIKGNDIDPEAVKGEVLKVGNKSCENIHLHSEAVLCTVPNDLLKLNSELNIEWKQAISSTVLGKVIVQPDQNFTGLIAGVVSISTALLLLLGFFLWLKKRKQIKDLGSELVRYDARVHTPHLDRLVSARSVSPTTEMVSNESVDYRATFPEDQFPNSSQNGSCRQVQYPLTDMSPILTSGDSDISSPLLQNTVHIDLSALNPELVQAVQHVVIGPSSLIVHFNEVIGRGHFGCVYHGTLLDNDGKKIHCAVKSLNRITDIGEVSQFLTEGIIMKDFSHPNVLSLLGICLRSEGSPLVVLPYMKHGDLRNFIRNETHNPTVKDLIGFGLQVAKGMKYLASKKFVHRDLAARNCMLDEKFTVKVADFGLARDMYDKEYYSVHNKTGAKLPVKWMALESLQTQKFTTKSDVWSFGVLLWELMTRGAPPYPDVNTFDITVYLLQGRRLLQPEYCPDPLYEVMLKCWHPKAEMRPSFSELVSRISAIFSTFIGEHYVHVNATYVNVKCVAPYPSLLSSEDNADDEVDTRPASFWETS
# Serine/threonine-protein kinase DCLK1 (Homo sapiens), sequence (O15075 whole entry, the tested form may be a part): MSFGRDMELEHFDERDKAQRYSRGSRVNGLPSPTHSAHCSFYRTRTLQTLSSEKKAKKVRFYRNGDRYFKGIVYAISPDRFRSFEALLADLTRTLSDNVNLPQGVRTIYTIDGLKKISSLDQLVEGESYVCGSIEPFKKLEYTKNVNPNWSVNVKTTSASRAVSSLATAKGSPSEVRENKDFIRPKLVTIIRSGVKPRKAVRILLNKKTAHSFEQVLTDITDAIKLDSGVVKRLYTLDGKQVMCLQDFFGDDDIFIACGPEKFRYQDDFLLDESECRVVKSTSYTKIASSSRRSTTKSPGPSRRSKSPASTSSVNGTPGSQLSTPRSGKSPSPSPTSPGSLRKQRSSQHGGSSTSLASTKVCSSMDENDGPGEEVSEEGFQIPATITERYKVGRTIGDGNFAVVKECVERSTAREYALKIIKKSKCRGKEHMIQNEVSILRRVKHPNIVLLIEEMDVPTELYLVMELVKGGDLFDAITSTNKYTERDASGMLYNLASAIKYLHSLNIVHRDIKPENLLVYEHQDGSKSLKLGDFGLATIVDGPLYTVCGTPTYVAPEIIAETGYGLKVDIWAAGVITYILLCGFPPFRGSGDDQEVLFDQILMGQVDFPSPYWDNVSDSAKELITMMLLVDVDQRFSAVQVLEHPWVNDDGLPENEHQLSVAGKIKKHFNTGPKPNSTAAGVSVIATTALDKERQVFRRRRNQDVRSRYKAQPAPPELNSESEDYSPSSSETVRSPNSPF
smiles,measurement,setting,value
O=C1C2=C(C(=O)c3c(O)ccc(O)c31)[C@@H](O)[C@@H](O)[C@@H](O)C2,Activity,[1],95%
same,% of MOE kinase hits,[2],29%
same,Activity,[3],76%
same,Activity,[4],88%
same,Activity,[5],91%
same,Activity,[6],100%
same,Activity,[7],100%
same,Activity,[8],87%
same,Activity,[9],53%
same,Activity,[10],90%
same,Activity,[11],100%
same,Activity,[12],95%
same,Activity,[13],100%
same,Activity,[14],84%
same,Activity,[15],88%
same,Activity,[16],57%
same,Activity,[17],61%
same,Activity,[18],100%
same,Activity,[19],100%
same,Activity,[20],99%
same,Activity,[21],100%
same,Activity,[22],100%
same,Activity,[23],100%
same,Activity,[24],94%
